Most compounds without a hit are left out; they make up all but 2% or so of the library.
T cruzi inh = blocks replication of Trypanosoma cruzi. T. cruzi beta-gal in NIH3T3, luminescence, 90 h. inhibition, % (test concentration not listed). 1.4% of 300,000 active. AID 1885;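 active means mean inhibition across valid replicates above about 55%, limit read from the data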;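 further: signal also drops with host cell toxicity which is not excluded here; higher percent means less beta-gal luminescence so fewer parasites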
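Assay system: NIH/3T3 host cells with β-galactosidase reporter T. cruzi; input: 5,000 host fibroblasts per well; compound: single 50 nL compound addition per well in DMSO; timing: ≥90 h infection period, 3 h prior cell attachment; measured by: GalScreen β-gal luminescence, detergent lysis, 60 min; evaluation: percent inhibition of parasite-derived β-gal signal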
AI-2 QS modul = modulates the Vibrio harveyi AI-2 quorum sensing system; Vibrio harveyi JMH597 AI-2 luminescence/OD600 ratio, 9 h; stronger effect = lower value; strain lacks LuxN and CqsS sensors; 0 = neutral-control median; activity change, % at 7.5 µM; 0.4% of 300,000 active; AID 2094; in the data active means activity change below about -75%, passing the limit was not always enough;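 further: luminescence divided by OD600 gain over 9 h not by final OD600 alone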
ARNT-TACC3 inh = disruptors of human ARNT/TACC3 interaction | AlphaScreen His-ARNT PAS-B/GST-TACC3 binding, luminescence; TACC3 fragment carries E629A point mutation | 0.66% of 390,000 active | inhibition, % at 9.99 µM | AID 623870;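 active means mean inhibition of replicates at least 50% and at least half of replicates each reaching 50%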
HIF act = HIF pathway transcriptional activation. U2OS HRE-luciferase reporter, luminescence; normalized: DMSO 0%, desferrioxamine 100%. activation, % at 7.5 µM (by protocol). 0.32% of 300,000 active;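 active means mean activation of at least 10% of the iron chelator positive control signal, with at least half of replicates also reaching 10%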
Numbers stand for hits; – = inactive; · = no result given.

SMILES | T cruzi inh | AI-2 QS modul | ARNT-TACC3 inh | HIF act
Cc1ccc(C(=O)Nc2nnc(-c3ccco3)o2)cc1 | – | – | – | –
COc1ccc(C(=O)c2c(C(F)(F)F)oc3c2C(=O)c2ccccc2C3=O)cc1OC | 64.7 | – | – | –
c1ccc2c(Nc3nnc(-c4ccncc4)s3)cccc2c1 | 57 | – | – | –
CS(=O)(=O)Nc1ccc2c(c1)[C@H]1C[C@H](CC(=O)N3CCCCC3)O[C@@H](CO)[C@H]1O2 | · | · | – | ·
CO[C@H]1CN(C)C(=O)c2cc(NC(=O)c3cnccn3)ccc2OC[C@H](C)N(CCc2ccccc2)C[C@@H]1C | · | · | – | ·
Cc1ccc(CN2CCN(Cc3ccc(-n4cccn4)cc3C)CC2CCO)cc1 (centres undefined) | 62 | – | – | –
Cc1cc(Nc2ccc(Cl)cc2)nc(N)n1 | – | – | – | –
O=C(Nc1nc(-c2ccc(F)cc2)cs1)C1CCN(C(=O)c2ccc(F)cc2)CC1 | 55 | – | – | –
Nc1ccc2nc3c(=O)n(CCc4ccccc4)c(=O)[nH]c3nc2c1 | – | – | · | –
C[C@H](CO)N1C[C@H](C)[C@H](CN(C)Cc2ccc3c(c2)OCO3)Oc2c(NC(=O)c3ccc(-c4nccs4)cc3)cccc2C1=O | · | · | – | ·
Oc1cccc(/C=N/NC(=S)Nc2cccnc2)c1O | – | -84.4 | 65.8 | 14.1
Cc1noc(C)c1NC(=O)N(C)C[C@H]1OCCCC[C@H](C)Oc2ccc(NS(=O)(=O)c3ccc(Cl)cc3)cc2C(=O)N([C@H](C)CO)C[C@@H]1C | · | · | – | ·
CCC(=O)N1C[C@H](C)[C@H](OC)CN(C)C(=O)c2cc(NC(=O)C3CCCCC3)ccc2OC[C@H]1C | · | · | – | ·
CCc1noc(C)c1C(=O)N1CCCC(C(=O)c2cc(F)ccc2OC)C1 (centres undefined) | 55 | – | – | –
O=C(O)CN1C(=O)/C(=C\c2cn(-c3ccccc3)nc2-c2ccccc2)SC1=S | – | – | 46 | –
CSCCC1NC(=O)N(CC(=O)Nc2c(C(C)C)cccc2C(C)C)C1=O (centres undefined) | – | – | – | –
O=C(CN1CCOCC1)NCC[C@@H]1CC[C@@H](NC(=O)c2ccc3c(c2)OCO3)[C@H](CO)O1 | · | · | – | ·
COc1ccc(/C=N/Nc2cc(C)nc3ccc(OC)cc23)c(OC)c1 | 58 | – | – | –
CC1(C)CC(=O)C(CC2C(=O)CC(C)(C)CC2=O)C(=O)C1 | – | – | – | 54
CC(=O)c1ccc(Oc2ccc(C(=O)c3ccc(C)c(C)c3)cc2[N+](=O)[O-])cc1 | – | – | – | –
O=C(NCc1cccnc1)c1ccc([N+](=O)[O-])o1 | 74 | -109 | – | –
O=C(NC(CSCc1ccccc1)C(=O)N/N=C/c1ccc(O)cc1O)c1ccc([N+](=O)[O-])cc1 (centres undefined) | – | – | – | 42
O=C(Nc1cccc(F)c1)c1ccccc1 | – | – | – | –
Oc1ccc(/C=N/NC(=S)Nc2cccnc2)c(O)c1 | – | – | 64.8 | –
COc1ccc(NC(=O)Nc2ccc3c(c2)C(=O)N([C@@H](C)CO)C[C@@H](C)[C@@H](CN(C)C(=O)Cc2ccccc2)OCCCC[C@H](C)O3)cc1 | · | · | – | ·
SMILES | T cruzi inh | AI-2 QS modul | ARNT-TACC3 inh | HIF act
CCc1csc(N2[C@H](CO)[C@@H](c3ccc(-c4ccc(F)cc4)cc3)[C@@H]2C#N)n1 | · | · | – | ·
O=C(N/N=C\c1cc(Br)ccc1O)c1ccc(S(=O)(=O)N2CCCCC2)cc1 | 59 | – | – | 37
CCCCC(CC)C(=O)Nc1ncc([N+](=O)[O-])s1 (centres undefined) | 81 | – | – | –
CO[C@@H]1CN(C)C(=O)c2ccc(NC(=O)c3cnccn3)cc2OC[C@@H](C)N(C(=O)C2CC2)C[C@H]1C | · | · | – | ·
Cc1cc(C)n(-c2nc(NCCC(C)C)c3c4c(sc3n2)COC(C)(C)C4)n1 | 76 | – | – | –
O=C(CCN1CCCCC1)N[C@@H]1CC[C@@H](CCn2cc(-c3ccc(F)cc3)nn2)O[C@@H]1CO | · | · | – | ·
Oc1c(Br)cc(C2N=C(c3ccccc3)NO2)cc1Br (centres undefined) | – | – | · | –
O=[N+]([O-])c1ccc(-n2nnnc2-c2ccccc2)cc1 | – | – | – | –
C[C@H](CO)N1C[C@H](C)[C@H](CN(C)C(=O)Nc2cccc3ccccc23)Oc2ncc(C#Cc3cccc(F)c3)cc2C1=O | · | · | – | ·
